Source: PubChem (Broad Institute)
The list is not random: actives were taken first. Their share in the collection is about 1.9%.
PglD inh = blocks C. jejuni PglD acetyltransferase activity. 0.098% of 360,000 active. purified PglD enzyme, DTNB colorimetric CoA detection. inhibition, % at 12.5 µM. AID 602405; in the data active means inhibition above about 16%, passing the limit was not always enough; inconclusive means no clear call, values can overlap the other calls
RAD54 inh = blocks human RAD54 Holliday junction branch migration; 0.14% of 360,000 active; Q92698; inhibition, % at 10.4 µM; AID 602329; FAM/BHQ fluorescence;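 active means mean normalized replicate activity at least 40 and at least half of replicates scoring 40 or more; inconclusive means only one of the two criteria met; inactive means mean below 40 and under half of replicates reaching 40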;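 further: inhibitors cause a drop in the FAM fluorescence signal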
Cneo AK release = causes C. neoformans cell lysis. 0.2% of 360,000 active. AID 651654. adenylate kinase release luminescence, 4 h; normalised: neutral wells 0, clomiphene wells 100. lysis activity, % at 15 µM;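 active means mean lysis activity across replicates of at least 80%, whatever share of replicates individually reach that level; inactive means mean lysis activity below 80%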
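Material: C. neoformans cells; Schedule: 4 h static compound exposure, 37 °C, read 1 h post-reagent; Measured by: adenylate kinase release luminescence; Read-out: signal increase indicating cell lysis; Controls: Clomiphene as positive lysis control.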
RAD52 anneal inh = inhibitors of human RAD52 DNA annealing | recombinant RAD52 DNA annealing, FRET fluorescence | 0.46% of 360,000 active | AID 651710 | inhibition, % at 18.7 µM;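 active means every replicate showing at least 50% inhibition; inconclusive means mean inhibition at least 50% but not in every replicate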
Target sequence (P43351 whole entry, looked up): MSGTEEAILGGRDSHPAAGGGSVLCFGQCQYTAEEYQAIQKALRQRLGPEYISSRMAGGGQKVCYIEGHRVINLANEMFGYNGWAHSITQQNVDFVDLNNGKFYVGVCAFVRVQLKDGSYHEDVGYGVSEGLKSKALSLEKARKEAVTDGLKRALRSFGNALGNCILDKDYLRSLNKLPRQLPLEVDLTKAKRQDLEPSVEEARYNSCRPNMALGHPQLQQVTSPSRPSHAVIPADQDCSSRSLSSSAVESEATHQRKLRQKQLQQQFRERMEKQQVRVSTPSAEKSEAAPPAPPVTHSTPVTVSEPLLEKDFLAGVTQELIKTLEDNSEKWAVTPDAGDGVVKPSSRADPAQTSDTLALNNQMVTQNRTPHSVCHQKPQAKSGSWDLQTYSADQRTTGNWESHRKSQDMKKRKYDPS
Ecoli rRNA inh = selective bacterial rRNA inhibition in E. coli; E. coli WT GFP vs humanized-ribosome RFP mutants, fluorescence, 24 h; active compounds read low; DMSO median 0, no signal -100; 1.6% of 350,000 active; GFP signal change (wild-type ribosome), % (test concentration not listed);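 active means significant combined selectivity score with lowered wild-type GFP, culture density cut under 30%, mutant RFP and density less affected; inactive means any of these conditions unmet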
Of the large screens only hits and unclear results are named; the others gave an inactive call.

CC(C)n1c(O)c(N=Nc2ccc(Cl)c(C(=O)O)c2)c2ccccc21	Ecoli rRNA inh -18.2
COc1ccc(S(=O)(=O)Nc2ccc3c(c2)C(=O)N([C@@H](C)CO)C[C@@H](C)[C@H](CN(C)C(=O)c2ccccc2)OCCCC[C@@H](C)O3)cc1	none
O=C(NCC[C@@H]1CC[C@H](NS(=O)(=O)c2cccc(F)c2)[C@@H](CO)O1)c1cnccn1	none
CCN(Cc1ccccc1)c1ccc(/C=N/N2CCOCC2)cc1	Ecoli rRNA inh -22 (no result: PglD inh, RAD54 inh, Cneo AK release)
Cc1ccc(C(=O)NNC(=O)Cn2nnc3ccccc32)cc1	Ecoli rRNA inh -31
CCCN(C)C[C@@H]1Oc2cc(-c3cncnc3)ccc2S(=O)(=O)N([C@@H](C)CO)C[C@@H]1C	PglD inh 16 (no result: Cneo AK release, RAD52 anneal inh)
O=C(Nc1cccc(Cl)c1N1CCCC1)c1ccc([N+](=O)[O-])o1	none
Cc1c(C(=O)NCCSCc2c(F)cccc2Cl)cnn1-c1ccc(F)cc1	Ecoli rRNA inh -36
C[C@H]1CCCCO[C@H](CN(C)C(=O)C2CCCCC2)[C@@H](C)CN([C@@H](C)CO)C(=O)c2cc(NC(=O)Nc3ccc4c(c3)OCO4)ccc2O1	none
COc1ccc(CCn2c(N)c(S(=O)(=O)c3cccs3)c3nc4ccccc4nc32)cc1OC	Ecoli rRNA inh -21
COC(=O)C1=C(C)N(Cc2ccc(C(F)(F)F)cc2)C(=NCc2ccccc2)NC1c1ccc(Cl)cc1 (configuration not stated)	Ecoli rRNA inh -42 (no result: PglD inh, RAD54 inh, Cneo AK release)
CCCN1[C@@H]2c3ccc(-c4ccc(OC)cc4)c(=O)n3C[C@H]1[C@H](CO)[C@H]2C(=O)NCC	none (no result: PglD inh, RAD54 inh, Cneo AK release)
COc1ccc(S(=O)(=O)N(C)C[C@@H]2OCCCC[C@@H](C)Oc3ccc(NS(=O)(=O)c4ccccc4)cc3C(=O)N([C@@H](C)CO)C[C@@H]2C)cc1	none
COc1ccc2c3c(n(C)c2c1)[C@H](CO)N(CC1CC1)CC31CN(C(=O)Nc2c(C)noc2C)C1	none (no result: PglD inh, RAD54 inh, Cneo AK release, RAD52 anneal inh)
CC[C@H](C)[C@@H]1NC(=O)c2cc([N+](=O)[O-])cc(F)c2NCCCC[C@@H](C(N)=O)NC(=O)[C@H](CCCCN)NC1=O	RAD52 anneal inh 65
O=C(c1cc2cc(F)ccc2[nH]1)N1CCN(Cc2ccc3c(c2)OCO3)CC1	Ecoli rRNA inh -40
Cc1ccc2[nH]c(C(=O)N3CCCC(Nc4ccc(F)cc4)C3)cc2c1 (configuration not stated)	Ecoli rRNA inh -34
Cc1cccc(-n2cc(CNCCN3CCOC3=O)c(-c3cccc(F)c3)n2)c1	none
CC(=O)NCCOc1cccc2ccccc12	none (no result: RAD52 anneal inh, Ecoli rRNA inh)
Cc1cc(C(=O)N/N=C/C=C/c2ccccc2)c(C)o1	Ecoli rRNA inh -25 (no result: PglD inh, RAD54 inh, Cneo AK release)
C[C@@H]1CN([C@H](C)CO)C(=O)c2cc(NC(=O)Nc3ccc(F)cc3)ccc2O[C@@H](C)CCCCO[C@H]1CN(C)C(=O)Nc1ccc(F)cc1	none
CCC(=O)Nc1ccc2c(c1)C(=O)N(C)C[C@@H](OC)[C@@H](C)CN[C@H](C)CO2	none
C[C@@H]1CN([C@H](C)CO)S(=O)(=O)c2ccc(C#CC3CC3)cc2O[C@H]1CN(C)CC1CCOCC1	Cneo AK release 85.2
O=C(CN1CCOCC1)NCC[C@H]1CC[C@H](NC(=O)Nc2ccc(C(F)(F)F)cc2)[C@@H](CO)O1	none
COc1ccc(-c2ccc3c(c2)O[C@@H](CN(C)CC2CCOCC2)[C@H](C)CN([C@@H](C)CO)S3(=O)=O)cc1	none
N#Cc1ccc(-c2ccc3c(c2)[C@@H]2[C@@H](CCN2C(=O)C2CCCC2)[C@H](CO)N3)cc1	none (no result: PglD inh, RAD54 inh, Cneo AK release)
COCC(=O)N1CC(=O)N2[C@H](CO)[C@@H](c3ccc(-c4cccnc4)cc3)[C@@H]2C1	none (no result: PglD inh, RAD54 inh, Cneo AK release)
COCCNC(=O)C[C@H]1CC[C@H](NS(=O)(=O)c2ccc(C)cc2)[C@H](CO)O1	none
Cc1cc(NCc2ccccn2)n2ncc(-c3ccccc3)c2n1	Ecoli rRNA inh -37.9
CCOc1cccc2sc(N(CCCN(C)C)C(=O)c3ccc(S(=O)(=O)N(C)Cc4ccccc4)cc3)nc12	Ecoli rRNA inh -39
Cc1cccc(S(=O)(=O)N2CCCCN3[C@H](CO)[C@H](c4ccc(C#CC(C)C)cc4)[C@H]3C2)c1	Ecoli rRNA inh -26.9
